Measurements: article PMC10333676 (Redox Biology, 2023)

Legend:
[1] = biological target: T1, Mutant Magnetospirillum gryphiswaldense cereblon isoform 4 (MsCI4^WW/FF) (Magnetospirillum gryphiswaldense, UniProt A4TVL0, W36F/W59F); conditions: read-out: published Kd of MANT-uracil to MsCI4^WW/FF; cited from earlier work
T1 sequence (A4TVL0 1-124 W36F/W59F): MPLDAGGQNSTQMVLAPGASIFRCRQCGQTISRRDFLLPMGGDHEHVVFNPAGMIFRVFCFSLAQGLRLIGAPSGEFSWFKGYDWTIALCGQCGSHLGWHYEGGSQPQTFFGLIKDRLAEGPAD

C57BL/6 N male mice = assay: Acetaminophen; assay type: in vivo, mouse
[2] = tested on: HMOX1, NQO1, GCLC and GCLM (the target genes of NRF2); assay: NRF2 target gene expression by qRT-PCR in HepG2 cells; assay type: cell-based, human; conditions: HepG2, 100 nM
Method in brief: (§1)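 Cells got test compound 100 nM for indicated times. RNA was extracted with TRIzol, reverse-transcribed, and HMOX1, NQO1, GCLC and GCLM were quantified by qRT-PCR. Values were normalized to GAPDH and expressed as relative levels by ΔΔCt.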

KEAP1 [3] = biological target: T2, KEAP1 (Mus musculus, UniProt Q9Z2X8); assay: KEAP1 degradation in primary mouse hepatocytes by western blotting; assay type: cell-based; conditions: 1 to 1000 nM, 24 h
T2 sequence (Q9Z2X8 whole entry, the tested form may be a part): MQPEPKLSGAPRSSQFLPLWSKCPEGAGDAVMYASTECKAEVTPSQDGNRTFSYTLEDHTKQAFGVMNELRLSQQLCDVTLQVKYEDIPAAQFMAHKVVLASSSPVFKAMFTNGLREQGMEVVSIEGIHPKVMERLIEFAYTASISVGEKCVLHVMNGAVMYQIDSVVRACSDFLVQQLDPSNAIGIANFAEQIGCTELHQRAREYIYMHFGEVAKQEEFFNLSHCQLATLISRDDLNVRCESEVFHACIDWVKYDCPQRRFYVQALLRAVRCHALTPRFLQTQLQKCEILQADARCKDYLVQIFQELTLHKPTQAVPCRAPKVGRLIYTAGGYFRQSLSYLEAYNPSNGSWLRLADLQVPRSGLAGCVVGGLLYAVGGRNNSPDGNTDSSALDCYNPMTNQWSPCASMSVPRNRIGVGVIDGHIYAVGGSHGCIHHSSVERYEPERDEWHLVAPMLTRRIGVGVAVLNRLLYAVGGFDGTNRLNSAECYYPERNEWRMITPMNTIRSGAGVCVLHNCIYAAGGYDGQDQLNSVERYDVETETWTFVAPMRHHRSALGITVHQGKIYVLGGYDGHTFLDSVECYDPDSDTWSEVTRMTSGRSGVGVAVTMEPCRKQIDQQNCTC
Method in brief: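 Primary hepatocytes from male C57BL6/N mice were collagenase-perfused and plated in medium 199 with 10% FBS, 10 nM dexamethasone and 23 mM HEPES. […] KEAP1 was read by western blot. DC50 and Dmax came from densitometry of three independent experiments.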

[4] = tested on: primary mouse hepatocytes; assay: APAP-induced ROS generation; assay type: cell-based; conditions: 100 nM 6 h before APAP 20 mM
Method in brief: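 Primary hepatocytes came from 8–10-week male C57BL6/N mice by collagenase perfusion and were cultured in medium 199 with 10% FBS, 10 nM dexamethasone and 23 mM HEPES. The next day cells got test compound 100 nM for 6 h, then 50 μM DCF-DA (serum-free, 30 min, 37 °C), a wash and 20 mM APAP. Fluorescence (ex488/em525) was read every 20 min for 10 h; n = 4 per group.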

KEAP1 [5] = biological target: KEAP1 (Homo sapiens, UniProt Q14145); assay: KEAP1 degradation in HepG2 cells by western blotting; assay type: cell-based; conditions: for reduction of KEAP1 level: HepG2, 1 μM, 6 h
Chain of KEAP1 (Homo sapiens, UniProt Q14145) (Q14145 whole entry): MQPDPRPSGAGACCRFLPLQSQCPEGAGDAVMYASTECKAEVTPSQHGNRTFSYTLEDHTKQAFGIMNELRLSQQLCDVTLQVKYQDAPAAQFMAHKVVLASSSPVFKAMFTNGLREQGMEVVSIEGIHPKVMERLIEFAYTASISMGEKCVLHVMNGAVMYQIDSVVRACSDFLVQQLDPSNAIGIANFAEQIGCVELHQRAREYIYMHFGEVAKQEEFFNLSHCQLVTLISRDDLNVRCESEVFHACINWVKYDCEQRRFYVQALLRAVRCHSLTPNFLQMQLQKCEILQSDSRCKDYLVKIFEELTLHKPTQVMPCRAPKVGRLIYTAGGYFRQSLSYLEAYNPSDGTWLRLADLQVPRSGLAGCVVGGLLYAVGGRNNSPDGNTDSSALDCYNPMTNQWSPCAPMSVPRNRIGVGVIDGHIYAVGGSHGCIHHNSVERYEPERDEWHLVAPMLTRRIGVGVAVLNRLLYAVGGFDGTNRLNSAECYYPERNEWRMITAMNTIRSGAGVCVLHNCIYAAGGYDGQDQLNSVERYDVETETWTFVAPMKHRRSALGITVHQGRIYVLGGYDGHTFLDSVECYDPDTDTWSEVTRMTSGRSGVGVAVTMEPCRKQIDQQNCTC
Method in brief: (§2)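 CRBN-knockdown HepG2 clones were made with pGIPZ lentiviral shRNA (virus from transfected HEK293T, with 5 μg/mL polybrene) and GFP-FACS sorting. Lysates were western blotted and densitometry came from three independent experiments.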

[6] = biological target: T1, Mutant Magnetospirillum gryphiswaldense cereblon isoform 4 (MsCI4^WW/FF); assay: FRET-based competitive binding assay
Method in brief: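 Competitive FRET binding used mutant cereblon isoform 4 (MsCI4WW/FF) with the reporter ligand MANT-uracil. Buffer was 20 mM Tris pH 7.5, 150 mM NaCl, 5 mM 2-mercaptoethanol, final DMSO ≤0.02%. Tryptophan was read at ex 295/em 350 nm and FRET emission at 440 nm. Ligands were titrated to reduce the FRET signal, with MANT-uracil autofluorescence as blank and thalidomide as positive control; triplicates.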

NRF2 [7] = assay: Nuclear translocation of NRF2 in AML12 cells; assay type: cell-based, mouse
Method in brief: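 Nuclear fractionation: AML12 cells got test compound 300 nM for indicated times. Cells were pelleted (4000 G, 4 °C), extracted in nuclear buffer, frozen, then spun at 15,000 G for 20 min. Fractions were BCA-quantified and western blotted (GAPDH cytosolic, Lamin B nuclear loading controls), with densitometry from three independent experiments. Immunofluorescence: 100 or 300 nM for 3 h, 4% PFA, 0.1% Triton X-100, NRF2 stain, DAPI, confocal imaging.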

CRBN = CRBN (Homo sapiens, UniProt Q96SW2); assay: CRBN protein level in HepG2 cells by western blotting; assay type: cell-based; conditions: HepG2, 100 or 300 nM, 24 h
Chain of CRBN (Q96SW2 whole entry): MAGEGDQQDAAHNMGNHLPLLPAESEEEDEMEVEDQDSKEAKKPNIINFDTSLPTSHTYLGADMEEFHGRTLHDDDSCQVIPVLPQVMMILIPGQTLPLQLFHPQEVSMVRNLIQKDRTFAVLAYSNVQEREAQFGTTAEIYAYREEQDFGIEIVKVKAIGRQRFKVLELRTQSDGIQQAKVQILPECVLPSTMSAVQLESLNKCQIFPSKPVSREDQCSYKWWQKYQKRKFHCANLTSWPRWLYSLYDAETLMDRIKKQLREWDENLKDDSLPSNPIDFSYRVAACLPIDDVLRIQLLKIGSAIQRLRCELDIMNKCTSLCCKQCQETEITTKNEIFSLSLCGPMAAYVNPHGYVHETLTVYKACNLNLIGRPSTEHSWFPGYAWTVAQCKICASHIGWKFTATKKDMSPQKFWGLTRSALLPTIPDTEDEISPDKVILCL
Method in brief: as §2

AML12 cells [8] = assay: APAP-induced ROS generation; assay type: cell-based, mouse; conditions: AML12, APAP 5 mM, 4 h, 300 nM of SD2267
Method in brief: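 AML12 mouse hepatocytes (DMEM/F-12, 10% FBS, ITS-pyruvate, dexamethasone 40 ng/mL) were seeded and exposed the next day to 5 mM APAP with or without test compound. After 4 h, cells were loaded with 50 μM DCF-DA in serum-free medium for 30 min at 37 °C and washed. Fluorescence was read at ex488/em525.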

KEAP1 [9] = biological target: T2, KEAP1; assay: KEAP1 degradation in AML12 cells by western blotting; assay type: cell-based
Method in brief: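 AML12 cells got test compound for 24 h over a concentration series (DC50/Dmax) or 100 nM over a time course (DT50). Co-treatments: MG132 5 μM with 100 or 300 nM for 4 h; CQ 20 μM for 18 h, then 100 or 300 nM for 6 h; pomalidomide or TD-165 1 μM for 3 h, then 100 nM for 6 h. KEAP1 was read by western blot (RIPA, SDS-PAGE, PVDF, ECL) with densitometry from three independent experiments.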

[10] = tested on: HMOX1, NQO1, GCLC and GCLM (the target genes of NRF2); assay: NRF2 target gene expression by qRT-PCR in AML12 cells; assay type: cell-based, mouse; conditions: AML12, 100 nM
Method in brief: as §1

AML12 cells [11] = assay: APAP-induced mitochondrial ROS; assay type: cell-based, mouse; conditions: AML12, APAP 5 mM, 8 h
Method in brief: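 AML12 cells were exposed to 5 mM APAP with or without test compound for 8 h. They were then stained with 5 μM MitoSOX Red (mitochondrial ROS, red fluorescence) or 0.25 μg/mL JC-1 (green monomer fluorescence, rising as membrane potential falls). Intensities were read by flow cytometry; means ± SEMs, n = 3 per group.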

NRF2 [12] = assay: Nuclear translocation of NRF2 in HepG2 cells; assay type: cell-based, human
[13] = In vivo pharmacokinetics in ICR mice; set-up: species or system mouse; conditions: for AUC / AUC(0-t) / Cmax / MRT / half-life: male, ICR, mouse, plasma
Method in brief: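 Male ICR mice (7–8 weeks, 30–35 g) received test compound at 3 mg/kg IP or PO. Plasma concentration–time profiles were measured and PK parameters were derived by non-compartmental analysis.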

AML12 cells [14] = assay: APAP-induced loss of cell viability; assay type: cell-based, mouse; conditions: AML12, APAP 15 mM, 24 h, MTT
[15] = SD2267 3 mg/kg IP 2 h after APAP 250 mg/kg IP, 6 h

## CNc1ccccc1C(=O)NCCn1ccc(=O)[nH]c1=O [MANT-uracil, 1-(N-2-MANT-imidoethyl)-uracil]
[1]
  Kd: 3.3 µM

## Cc1ccc(C(CC(=O)O)c2cc(OCCCCCCCCNc3cccc4c3C(=O)N(C3CCC(=O)NC3=O)C4=O)c3c(c2)nnn3C)cc1CN1C[C@@H](C)Oc2ccccc2S1(=O)=O (stereo partly drawn) [SD2267]
C57BL/6 N male mice; 1 mg/kg IP, western blotting, p = 0.08
  KEAP1 protein level in the liver compared to APAP: a trend towards a decrease
C57BL/6 N male mice; 3 mg/kg IP
  increase of liver protein level of NRF2 and HO-1 versus APAP-only group: significantly greater
  phosphorylation of JNK induced by APAP in liver: significantly reduced
C57BL/6 N male mice; 3 mg/kg, 2 h post-treatment after APAP 250 mg/kg
  hepatic necrosis (HE staining): significantly reduced
C57BL/6 N male mice; 1 or 3 mg/kg IP
  liver GSH to GSSG ratio decreased by APAP: significantly and dose-dependently recovered
C57BL/6 N male mice; APAP + 3 mg/kg of SD2267, 369 in APAP-treated mice, HPF x400
  number of TUNEL-positive cells: 123 cells per HPF
C57BL/6 N male mice; [15]
  decrease of APAP-induced serum ALT increase: ~1.9 fold
  decrease of APAP-induced serum AST increase: ~2.2 fold
[2]
  mRNA expression levels of NRF2 target genes: significantly increased
KEAP1 [3]
  KEAP1 degradation: dose-dependently degraded
[4]
  APAP-induced ROS generation: significantly reduced
KEAP1 [5]; HepG2, 100 nM
  Half-life (DT50) of KEAP1: 2.6 h
KEAP1 [5]
  reduction of KEAP1 level: 64%
KEAP1 [5]; HepG2, read-out: maximum degradation efficacy (Dmax)
  Dmax at 0.3 µM: 82.3%
KEAP1 [5]; read-out: half-maximal degradation concentration (DC50), HepG2, 24 h, 1 to 1000 nM
  DC50: 0.0081 µM
KEAP1 [5]; shCRBN #10 HepG2, 100 or 300 nM, 24 h
  KEAP1 levels in CRBN knockdown cells: not affected
KEAP1 [5]; shCon HepG2, 100 or 300 nM, 24 h
  KEAP1 degradation in control cells: effectively degraded KEAP1
[6]
  Ki: 0.0577 ± 0.0175 µM
NRF2 [7]; AML12, 300 nM, within 3 h
  Nuclear NRF2 (nuclear fractionation, western blotting): significantly upregulated
NRF2 [7]; AML12, 100 or 300 nM, 3 h
  amount and nuclear localization of NRF2 (immunofluorescence, confocal microscopy): increased
CRBN
  CRBN degradation: not degraded
AML12 cells [8]
  APAP-induced increase of DCF-DA fluorescence intensity: significantly attenuated
KEAP1 [9]; AML12, 100 nM
  Half-life (DT50) of KEAP1: 2.2 h
KEAP1 [9]; AML12, CQ 20 μM 18 h prior to SD2267 100 or 300 nM 6 h
  KEAP1 degradation under autophagy inhibition by chloroquine: did not abolish
KEAP1 [9]; AML12, POM 1 μM or TD-165 1 μM 3 h prior to SD2267 100 nM 6 h
  KEAP1 degradation in the presence of pomalidomide or TD-165: attenuated
KEAP1 [9]; AML12, SD2267 100 or 300 nM, MG132 5 μM, 4 h
  KEAP1 degradation in the presence of MG132: could not degrade KEAP1
KEAP1 [9]; AML12, read-out: maximum degradation efficacy (Dmax)
  Dmax at 0.3 µM: 76.5%
KEAP1 [9]; read-out: half-maximal degradation concentration (DC50), AML12, 24 h, 1 to 1000 nM
  DC50: 0.0168 µM
[10]
  mRNA expression levels of HMOX1, NQO1, GCLC and GCLM: significantly increased
AML12 cells [11]
  APAP-induced increment of JC-1 green fluorescence intensity: significantly reduced
  MitoSOX Red fluorescence intensity versus APAP only: significantly lower
NRF2 [12]; HepG2, 100 nM, within 3 h
  Nuclear NRF2 (nuclear fractionation, western blotting): significantly upregulated
NRF2 [12]; HepG2, 100 or 300 nM, 3 h
  amount and nuclear localization of NRF2 (immunofluorescence, confocal microscopy): increased
[13]; PO, 3 mg/kg, mice, n = 3, median with range
  Tmax: 80 [60–120] min
[13]; ip, 3 mg/kg
  AUC: 7800 ng·h/mL
  AUC(0-t): 7720 ng·h/mL
  Cmax: 1970 ± 870 ng/mL
  MRT: 4.83 h
  half-life: 3.67 ± 0.283 h
[13]; po, 3 mg/kg
  AUC: 597 ng·h/mL
  AUC(0-t): 497 ng·h/mL
  Cmax: 172 ± 116 ng/mL
  MRT: 12.1 h
  half-life: 12.3 ± 1.7 h
[13]; oral parameters much lower than those of IP
  oral bioavailability: low oral bioavailability
AML12 cells [14]
  cell viability decreased by APAP: significantly recovered

## Cc1ccc(C(CC(=O)O)c2cc(OCCCCCCCCNc3ccc4c(c3)C(=O)N(C3CCC(=O)NC3=O)C4=O)c3c(c2)nnn3C)cc1CN1C[C@@H](C)Oc2ccccc2S1(=O)=O (stereo partly drawn) [SD2268]
KEAP1 [5]
  reduction of KEAP1 level: 7%
[6]
  Ki: 8.15 ± 5.71 µM

## Cc1ccc(C(CC(=O)O)c2cc(OCCCCNc3cccc4c3C(=O)N(C3CCC(=O)NC3=O)C4=O)c3c(c2)nnn3C)cc1CN1C[C@@H](C)Oc2ccccc2S1(=O)=O (stereo partly drawn) [SD2269]
KEAP1 [5]
  reduction of KEAP1 level: no effect
[6]
  Ki: 0.0648 ± 0.0132 µM
